An excerpt weighted towards active compounds, which were near 2.8% of everything screened.
NPY-Y1 antag – blocks the human neuropeptide Y Y1 receptor; P25929; AID 1040; inhibition, % at 3.6 µM; HEK293-CNG Y1 cells, membrane potential fluorescence; NPY at EC95, then isoproterenol; 1% of 200,000 active;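 active = inhibition above the campaign mean inhibition of all tested compounds plus 3 SD, cut at about 20% in these data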;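 note: 0% = DMSO wells given NPY plus isoproterenol and 100% = isoproterenol alone without NPY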
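Test system – HEK293 Y1/CNG channel cell line · Also added – NPY agonist 25 nM, then isoproterenol 1 µM plus Ro 20-1724 25 µM · Compound dosing – one concentration, 3.6 µM, in 0.4% DMSO · Schedule – compound incubation 1 h at room temperature, readout 45 min post-stimulation · Technique – fluorescence, membrane potential probe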
PGE2 EP2 inh – EP2 receptor (human) inhibition | P43116 | C6 glioma cells expressing human EP2, cAMP TR-FRET; cells stimulated with saturating PGE2 | inhibition, % at 25 µM | 0.52% of 260,000 active | AID 1422;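 active = percent inhibition above 40 after rounding to a whole number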;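 note: rat C6 glioma host cells with rolipram phosphodiesterase inhibitor present; the protocol text gives 20 µM as final concentration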
Target sequence (P43116 whole entry, looked up): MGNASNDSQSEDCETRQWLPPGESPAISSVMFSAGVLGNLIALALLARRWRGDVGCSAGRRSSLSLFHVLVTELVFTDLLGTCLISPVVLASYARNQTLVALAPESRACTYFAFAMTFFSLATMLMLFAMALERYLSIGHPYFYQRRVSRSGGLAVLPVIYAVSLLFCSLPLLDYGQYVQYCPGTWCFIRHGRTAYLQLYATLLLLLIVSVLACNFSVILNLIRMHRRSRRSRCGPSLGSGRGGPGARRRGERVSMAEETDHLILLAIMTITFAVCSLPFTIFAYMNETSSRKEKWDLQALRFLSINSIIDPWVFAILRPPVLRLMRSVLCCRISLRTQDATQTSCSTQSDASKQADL
NPY2 pot ag – potentiates or activates human NPY-Y2 receptor; P49146; cells expressing NPY-Y2, potentiator/agonist read-out; activation, % at 3.6 µM; 0.45% of 220,000 active; AID 1359; in the data active = activation above about 27%;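 note: cells stimulated with NPY near EC25 plus isoproterenol at EC100; 0% = vehicle plus submaximal agonist and 100% = vehicle plus saturating agonist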
EP2 mod – modulators of human EP2 prostaglandin E2 receptor | induction, % at 25 µM | P43116 | EP2-expressing cells, cAMP HTRF FRET, PGE2 co-stimulation | 0.83% of 260,000 active;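 active = compounds whose cAMP rise, as percent of the full-agonist control response, exceeds 60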;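 note: rat C6 glioma line stably carrying human EP2 under a CMV promoter; the protocol text gives 20 µM as final concentration; 100% = response of wells given 1 µM PGE2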
NPY-Y1 PAM-ag – potentiators or agonists of human neuropeptide Y receptor Y1; activation, % at 3.6 µM; NPY-Y1 expressing cells, potentiator/agonist activation; P25929; 0.37% of 220,000 active; in the data active = activation above about 33%, passing the limit was not always enough;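 note: cells stimulated with NPY at EC10 then isoproterenol at EC100; 0% = low agonist plus stimulus and 100% = saturating agonist plus stimulus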
NPY-Y2 antag – NPY-Y2 (human) receptor antagonism. NPY-Y2 expressing cells, antagonist mode. inhibition, % at 2.7 µM. 0.99% of 140,000 active. AID 793; in the data active = inhibition above about 17%;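 note: 0% = vehicle with agonist challenge and 100% = reference antagonist with challenge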
* marks the source's active call; other numbers are inactive results; / = not tested or not shown; ! = not confirmed by another sample.

SMILES | NPY-Y1 antag | PGE2 EP2 inh | NPY2 pot ag | EP2 mod | NPY-Y1 PAM-ag | NPY-Y2 antag
Cc1ccc(S(=O)(=O)NN2C(=O)/C(=C/c3cccn3C)SC2=S)cc1 | 28* | 7 | -26 | -3 | -42 | 9
Cc1ccc(-c2nsc3c(SCC(=O)N4CCCCC4)ncnc23)cc1 | / | 11 | / | -3 | / | /
COc1cc(/C=C(\C#N)c2nc3ccc(C)cc3[nH]2)c([N+](=O)[O-])cc1OC | 5 | 33 | -14 | -26 | 7 | 2
O=C(O)c1ccccc1C(=O)Nc1ccccc1 | -1 | 5 | 13 | 7 | 10 | 2
C=C(C)c1cccc(C(C)(C)NC(=O)N(Cc2ccccc2)Cc2ccco2)c1 | 14 | / | -9 | 43 | -5 | 28*
COCCNC(=O)CN(C(=O)CCC(=O)Nc1nccs1)c1ccc(C)c(C)c1 | / | 21 | / | 0 | / | /
C=CCN(C(=O)c1csnn1)C(C(=O)NC(C)(C)C)c1ccccc1F (centres undefined) | / | 8 | / | 32 | / | /
Cc1cc2cc(CN(Cc3ccccc3)Cc3nnnn3C3CCCC3)c(=O)[nH]c2cc1C | / | 14 | / | 71* | / | /
O=c1c2ccccc2nc(SCCN2CCOCC2)n1CCc1ccccc1 | 7 | 7 | -15 | 29 | -16 | /
COc1ccc(Cl)cc1-c1ccc(C(c2c(C)[nH][nH]c2=O)c2c(C)[nH][nH]c2=O)o1 | / | 14 | / | -26 | / | /
N=c1n(CCN2CCCC2)c2ccccc2n1CC(O)c1ccco1 (centres undefined) | 5 | 4 | -4 | 2 | -10 | 4
O=c1[nH]c(/C=C\c2cccc(C(F)(F)F)c2)c([N+](=O)[O-])c(=O)[nH]1 | / | 9 | / | -24 | / | /
CCc1nc2sc3c(c2c2nnc(SCC(=O)NCc4ccc5c(c4)OCO5)n12)CCC(C)C3 (centres undefined) | / | 14 | / | 80* | / | /
Nc1nonc1C(=O)NCCN=Cc1cc(Cc2ccccc2)cc(Br)c1O | 1 | / | 5 | 61* | 2 | 8
COC(=O)CSc1nnc(-c2ccc(S(=O)(=O)NCc3ccccc3Cl)cc2)o1 | -17 | 11 | 81* | -16 | 80* | 0
Cc1ccc(C2CC(C(F)(F)F)n3nc(C(=O)NCc4c(C)nn(C)c4C)c(Cl)c3N2)cc1 (centres undefined) | -18 | 7 | 39* | -35 | 48* | 3
COC(=O)[C@@H](NC(=O)O[C@@H]1C(=O)c2ccc(OC)cc2O[C@H]1c1cccc(C(F)(F)F)c1)C(C)C | 4 | / | 5 | 62* | -32 | -1
CCn1c(=N)n(CC(O)COc2cccc(C)c2)c2ccccc21 (centres undefined) | 20* | 8 | -10 | 1 | -43 | 21*
Cn1ccnc1C1CCCCN1Cc1nc(Cc2cccc(C(F)(F)F)c2)no1 (centres undefined) | 8 | 0 | -9 | -35 | -8 | /
CCn1c(SCC(=O)OC)nnc1-c1ccc(Cl)cc1 | / | 12 | / | -7 | / | /
CC1CCCC(C)N1C(=O)CSc1nnc(-c2c[nH]c3ccccc23)o1 (centres undefined) | -1 | 5 | 8 | -15 | 10 | 6
Cc1sc2nc(SCC(=O)Nc3ccccc3Cl)[nH]c(=O)c2c1C | / | 16 | / | -30 | / | /
CC1=C(C(=O)NCCN2CCN(C)CC2)C2(CCC(C)CC2)OC1=O (centres undefined) | 0 | 5 | 48* | -13 | -8 | -2
O=C1CCc2cc(S(=O)(=O)Nc3ccc(OCc4ccccc4)cc3)ccc2N1 | / | 8 | / | -170 | / | /
CCOC(=O)C(=O)Nc1sc(C(=O)Nc2ccc(F)cc2)c(C)c1C(=O)OC | / | 12 | / | -12 | / | /
SMILES | NPY-Y1 antag | PGE2 EP2 inh | NPY2 pot ag | EP2 mod | NPY-Y1 PAM-ag | NPY-Y2 antag
CCOC(=O)C1=C(C)OC(N)=C(C#N)C1c1ccsc1 (centres undefined) | 4 | 9 | -2 | 15 | 7 | -3
COc1ccc(NC(=O)C(=O)N2N=C3CCCCC3C2(O)C(F)(F)F)cc1 (centres undefined) | 1 | 10 | 0 | 61* | 12 | /
c1ccc2c(N3CCCCC3)nc(N3CCOCC3)nc2c1 | 4 | 5 | -6 | 14 | -13 | /
CC(C)NC(=O)c1onc(CSc2ccccc2)c1C(=O)O | 8 | 15 | -9 | 8 | -33 | 5
CC(=O)Nc1nnc(SCC(=O)c2ccc3c(c2)Cc2ccccc2-3)s1 | 4 | 13 | -5 | 61* | 9 | 3
CN1C(=O)/C(=C2\SC(=S)N(CCCCCC(=O)O)C2=O)c2ccccc21 | / | 5 | -1 | 75* | 1 | /
Cc1cccc(C)c1NC(=O)CSc1nnc(-c2ccncc2)n1C | / | 9 | / | 12 | / | /
COc1ccc(C[C@@H]2C(=O)N[C@H](C)C(=O)N(C)[C@@H]3Cc4ccc(cc4)Oc4cc(ccc4O)C[C@@H](C(=O)N[C@@H](C)C(=O)N[C@H](C)C(=O)N2C)N(C)C3=O)cc1 | / | 41* | / | 26 | / | /
CC1Cc2ccccc2N1C(=O)c1cc2nc(-c3ccco3)cc(C(F)(F)F)n2n1 (centres undefined) | / | 9 | / | 72* | / | /
CC(C)C(=O)N1CCN(c2ccc(NC(=O)c3ccc([N+](=O)[O-])o3)cc2Cl)CC1 | 1 | 116* | -31 | -46 | -14 | /
COc1ccc(/C=C/C(=O)NC(C)CCc2ccccc2)cc1OC (centres undefined) | 8 | 7 | 7 | -78 | 17 | /
Cc1cc(N2C(=O)C(O)=C(C(=O)c3ccc(C)o3)C2c2cccs2)no1 (centres undefined) | 7 | 56* | 25 | 52 | 41 | 6
COc1ccc(Cn2nnnc2C(c2ccccc2Cl)N2CCN(C3CCCC3)CC2)cc1 (centres undefined) | 28* | 9 | -3 | 30 | -7 | 20*
CCOC(=O)C1=C(C)N(CCOC)C(=O)/C1=C\c1ccccc1OCC | / | 14 | / | 18 | / | /
CCOP(=O)(c1ccccc1)c1nc(-c2ccccc2C)oc1NCc1ccccc1 (centres undefined) | / | 6 | 8 | 47 | -4 | /
COc1cccc(C(=O)NNC2=CC(=O)CC(C)(C)C2)c1 | 1 | 8 | 2 | -14 | 4 | 2
Cc1cc([N+](=O)[O-])ccc1NC(=O)c1ccco1 | -3 | 2 | -11 | 29 | 18 | /
N#CCSc1nnc(COc2cccc3ccccc23)n1-c1cccc(Cl)c1 | 1 | 3 | -7 | 72*! | 6 | 2
Cc1ccc2[nH]c(=O)c(CN(Cc3ccccc3)Cc3nnnn3C3CCCC3)cc2c1 | 1 | 9 | 6 | 57 | 14 | 2
Cc1cc(C(=O)CSc2nnc(-c3ccc(Cl)cc3)n2C)c(C)n1CC1CCCO1 (centres undefined) | 11 | 6 | 5 | 12 | 2 | 4
CN(C)S(=O)(=O)c1ccc(N2CCC(CNC(=O)c3ccncc3)CC2)cc1 | / | 5 | / | -41 | / | /
COc1ccc2c(c1)/C(=N/OC(=O)c1cccs1)CCC2 | 11 | 3 | -7 | 18 | -15 | /
COC(=O)c1cc2occc2n1Cc1c(F)cccc1Cl | 10 | 15 | -5 | 64* | -23 | 11
CCS(=O)(=O)N(CC(=O)Nc1sc(C)c(C)c1C(N)=O)Cc1ccc(F)cc1 | / | 9 | / | -14 | / | /
COc1ccc(NC(=O)c2ccco2)c(NC(=O)CSc2ccccc2)c1 | / | 6 | / | -55 | / | /
Cc1nc2cc(Cl)c(NC(=O)C3CCCCC3)cc2c(=O)n1Cc1ccccc1 | / | 5 | / | 106* | / | /
COc1ccc2c(c1)Cc1cc(N=[N+]([O-])c3ccc4c(c3)Cc3cc(OC)ccc3-4)ccc1-2 | / | 114* | / | -80 | / | /
